14 compounds from ChEMBL document CHEMBL1165934, “Synthesis and in vitro toxicity of 4-MTA, its characteristic clandestine synthesis byproducts and related sulfur substituted alpha-alkylthioamphetamines” (Bioorg Med Chem, 2010) can be followed below.

The test system of series [1] is HEK293. Put plainly: Cytotoxicity against human HEK293 cells assessed as cell viability after 48 hrs by neutral red assay. The class given is cell-based. Particulars: HEK293, 48 h. The method in brief:
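HEK293 cells grown in DMEM with 10% FBS and 2 mM L-glutamine. Seeded at 5x10^4 cells/well and grown to sub-confluence (24-36 h), then exposed 48 h. Neutral red dye was added for 3 ± 1 h, then solubilised in 50% ethanol-1% acetic acid. A540 read with A690 background. Viability was taken as % of vehicle. pEC50 came from a sigmoidal fit (Hill slope 1) over 4 concentrations, triplicate, two independent days.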

Series [2] has as its system SH-SY5Y. The experiment in a line: Cytotoxicity against human SH-SY5Y cells assessed as cell viability after 48 hrs by neutral red assay. The class given is cell-based. The method in brief: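 SH-SY5Y grown in DMEM/F12 (1:1) with 10% FBS, 1 mM pyruvate, 2 mM glutamine and 0.1 mM non-essential amino acids, at 37 °C. Seeded 5x10^4 cells/well, treated 48 h, then neutral red uptake for 3 ± 1 h. Absorbance read at 540 nm (690 nm background). Viability was expressed as % of vehicle-treated cells. pEC50 came from a nonlinear sigmoidal fit (Hill slope 1), with 4 concentrations in triplicate on two separate days.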

The subject of series [3] is HEK293. Put plainly: Cytotoxicity against human HEK293 cells over expressing human NET assessed as cell viability after 48 hrs by neutral red assay. Particulars: HEK293, 48 h. The class given is cell-based. The method in brief: (§1)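 Stably transfected HEK293 lines, passage ≤30, kept in DMEM with 10% FBS, 2 mM L-glutamine and Geneticin. Cells seeded at 5x10^4/well and grown to sub-confluence (24-36h), then exposed 48h. Neutral red uptake for 3 ± 1 h, then ethanol/acetic acid solubilisation, A540 minus 690 nm. Viability taken relative to vehicle. Range 1 µM-1 mM, 4 concentrations in triplicate on two independent days. pEC50 from sigmoidal fit (Hill slope 1).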

The test system of series [4] is PC-12. The experiment in a line: Cytotoxicity against rat PC12 cells assessed as cell viability after 48 hrs by neutral red assay. The format is cell-based. Particulars: PC-12, 48 h. The method in brief:
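PC-12 (rat pheochromocytoma) cells on collagen were differentiated 7 days with 100 ng/ml NGF in low-serum DMEM/F12. Seeded at 5x10^4/well, then exposed 48h. Neutral red uptake for 3 ± 1 h, solubilised, A540 (690 nm background). Viability taken against vehicle. Tested 1 µM-1 mM, 4 concentrations in triplicate on two independent days. pEC50 by sigmoidal non-linear regression (Hill slope 1).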

Series [5] relates to HEK293. Put plainly: Cytotoxicity against human HEK293 cells over expressing human DAT assessed as cell viability after 48 hrs by neutral red assay. The format is cell-based. To be noted: HEK293, 48 h. Put shortly: as §1
Series [6] concerns HEK293. The experiment in a line: Cytotoxicity against human HEK293 cells over expressing human SERT assessed as cell viability after 48 hrs by neutral red assay. The class given is cell-based. To be noted: HEK293, 48 h. Put shortly: as §1
Series [7] relates to PC-12. The experiment in a line: Cytotoxicity against rat PC12 cells assessed as cell viability at 1 mM after 48 hrs by neutral red assay. Particulars: pc-12, 48 h, 1000 µM. The format is cell-based. The method in brief:
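Undifferentiated PC-12 cells (rat pheochromocytoma) were seeded at 5x10^4 on collagen and differentiated for seven days with 100 ng/ml NGF in low-serum DMEM/F12. They were then exposed for 48 h to single concentrations. Neutral red staining lasted 3 ± 1 h, with absorbance at 540 nm (690 nm background). Viability was taken as % of vehicle, and each concentration was compared with untreated cells by one-way ANOVA.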

The target in series [8] is Sodium-dependent serotonin transporter (Homo sapiens, UniProt P31645). Put plainly: Binding affinity to human SERT.
Sodium-dependent serotonin transporter, sequence (P31645 whole entry): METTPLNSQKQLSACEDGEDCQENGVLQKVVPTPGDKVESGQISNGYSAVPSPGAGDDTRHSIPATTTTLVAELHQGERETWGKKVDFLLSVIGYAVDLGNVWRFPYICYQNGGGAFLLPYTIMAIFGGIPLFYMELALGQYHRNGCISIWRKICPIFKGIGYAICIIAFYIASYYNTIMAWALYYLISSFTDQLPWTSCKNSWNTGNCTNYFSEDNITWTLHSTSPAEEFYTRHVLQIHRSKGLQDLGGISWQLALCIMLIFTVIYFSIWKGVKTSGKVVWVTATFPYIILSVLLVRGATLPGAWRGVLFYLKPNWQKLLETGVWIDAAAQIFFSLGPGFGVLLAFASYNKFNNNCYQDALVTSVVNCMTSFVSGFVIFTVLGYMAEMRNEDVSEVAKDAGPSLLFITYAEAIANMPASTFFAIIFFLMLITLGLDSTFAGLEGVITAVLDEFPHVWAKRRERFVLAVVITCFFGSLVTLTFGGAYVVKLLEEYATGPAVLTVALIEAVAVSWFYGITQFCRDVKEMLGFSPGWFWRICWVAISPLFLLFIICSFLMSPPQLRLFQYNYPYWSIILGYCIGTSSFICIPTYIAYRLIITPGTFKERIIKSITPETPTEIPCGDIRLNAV
Series [9] in a line: Selectivity ratio of IC50 for SERT to IC50 for DAT.
Series [10] is described as follows: Selectivity ratio of IC50 for SERT to IC50 for NET.

Molecules are shown by their SMILES. pEC50, pIC50: −log10 of the molar value. A value given as a limit tells only on which side of the number the result lay.

As a reminder, the pEC50 is the EC50 on a negative log10 scale, so that one unit is a factor of ten. For `CCc1nc(Cc2ccc(SC)cc2)c(C)cc1-c1ccc(SC)cc1`, the pEC50 was 4.73 in series [1]; 3.75 in [2]; 4.53 in series [3]; 4.53 in series [4]; 4.57 in [5]; 4.46 in series [6].

With `CSc1ccc(CC(Cc2ccc(SC)cc2)NC(C)=O)cc1`, the pEC50 was 4.30 in series [1]; 3.22 in [2]; 4.59 in series [3]; 2.38 in series [4]; 4.08 in series [5]; 4.41 in series [6]. The Activity entry in series [7] was “Non-toxic”.

On to `CCNC(Cc1ccc(SC)cc1)Cc1ccc(SC)cc1`, for which the negative-log EC50 (pEC50) was 4.77 in series [1]; 4.86 in series [2]; 3.58 in series [3]; 3.64 in series [4]; 4.57 in series [5]; 4.59 in [6]. The Activity entry in series [7] was “Toxic”.

The pIC50 is the IC50 on a negative log10 scale, so that one unit is a factor of ten. A low value points to a large IC50. Regarding `CC(N)Cc1ccc2c(c1)OCO2` (configuration not stated) [TENAMFETAMINE], the pIC50 in series [8] was 6.32. For the same compound, the pEC50 in series [3] was 3.23; in series [5], 2.23; in series [6], 3.16.

For the compound `CCC(Cc1ccc(SC)cc1)NC` (configuration not stated), the pEC50 in series [3] is 4.18; in series [5], 3.38; in series [6], 4.26.

With `CNC(C)Cc1ccc2c(c1)OCO2` (configuration not stated) [MIDOMAFETAMINE], the results for the pEC50 in [3], in [5] and in series [6] were 2.81, 2.71 and 3.31, respectively.

As for `CSc1ccc(CC(C)N)cc1` (configuration not stated) [4-METHYLTHIOAMPHETAMINE], the negative-log EC50 (pEC50) in series [2] is 3.29; in [3], 4.65; in series [4] it was 3.53; in [5], 4.38; in series [6], 4.65. The Ratio IC50 in series [9] was 3070; in series [10], 2370.

`CSc1ccc(Cc2ccncn2)cc1`: the pEC50 is 5.03 in series [1]; 2.53 in [2]; 4.20 in [3]; 4.17 in series [4]; 4.93 in series [5]; 4.78 in series [6].

For the compound `CSc1ccc(CC(Cc2ccc(SC)cc2)NC=O)cc1`, the pEC50 in [2] is 4.49; in series [3], 3.34; in series [4], 4.42; in series [5], 4.06; in [6] it was 4.30.

On to `CSc1ccc(CC(C)NC=O)cc1` (configuration not stated), for which the negative logarithm of the EC50 (pEC50) in [1] was 2.54; in [2], below 2.00; in series [3] it was 3.43; in series [4], below 2.00; in [5], 2.64; in [6], 2.87. Also, in series [7], the Activity result is on record as “Non-toxic”.

In the case of `CSc1ccc(CC(N)Cc2ccc(SC)cc2)cc1`, the pEC50 was 4.65 in series [1]; 4.73 in series [2]; 3.90 in [3]; 3.20 in series [4]; 4.60 in series [5]; 4.61 in series [6]. Moreover, in [7], the Activity result is reported as “Toxic”.

For the compound `CSc1ccc(CC(C)NC(C)Cc2ccc(SC)cc2)cc1` (configuration not stated), the negative-log EC50 (pEC50) was 4.79 in series [1]; 4.65 in [2]; 4.60 in series [3]; 4.56 in [4]; 4.58 in [5]; 4.59 in series [6].

Consider `CCC(Cc1ccc(SC)cc1)NC=O` (configuration not stated), for which the pEC50 in series [1] was 4.21; in [2] it was below 2.00; in series [3], 4.10; in [4] it was 3.13; in [5], 2.95; in series [6] it was 4.19. Besides, in series [7], the Activity result is given as “Toxic”.

`CSc1ccc(C/C(C)=N/O)cc1`: the negative-log EC50 (pEC50) in [1] was 2.52; in [2], 3.47; in series [3], 2.76; in [4], 3.11; in series [5] it was 4.17; in [6] it was 3.67. In [7], the Activity entry is reported as “Toxic”.
